Test results: ChEMBL document CHEMBL1212762, “In vivo activity of ceftobiprole in murine skin infections due to Staphylococcus aureus and Pseudomonas aeruginosa” (Antimicrob Agents Chemother, 2010)

Experiments:
[1] = tested on: Pseudomonas aeruginosa; assay: Antimicrobial activity against Pseudomonas aeruginosa OC 4354 infected in immunocompromized SKH1 mouse assessed as log change in bacterial colony forming unit at 25 mg/kg/day, sc; format: functional; settings: route subcutaneous
How it was run: (§1)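 Female SKH1 hairless mice made neutropenic with ip cyclophosphamide (150 mg/kg 5 days and 100 mg/kg 1 day before infection). 0.2 ml s.c. Cytodex bead (0.1% vol/vol) inoculum in BHI: OC 4351 left flank, OC 4354 right flank. Drug s.c. at 1, 3, 25, 27 h postinfection. Killed at 48 h; skin homogenised in saline, plated on TSA 18 h 37°C; Δlog CFU/g versus inoculum. 5 mice/dose, run twice.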

[2] = tested on: Pseudomonas aeruginosa; assay: Antimicrobial activity against Pseudomonas aeruginosa OC 4351 infected in immunocompromized SKH1 mouse assessed as lesion volume at 6.2 mg/kg/day, sc measured after 48 hrs postinfection (reference value: 2234 mm3); format: functional; settings: route subcutaneous
[3] = Half life in immunocompromized SKH1 mouse plasma at 50 mg/kg, sc; format: ADME, organism-based; set-up: dose 50 mg/kg, route subcutaneous
[4] = tested on: Pseudomonas aeruginosa; assay: Antimicrobial activity against Pseudomonas aeruginosa OC 4351 infected in immunocompromized SKH1 mouse assessed as log change in bacterial colony forming units at 25 mg/kg/day, sc; format: functional; settings: route subcutaneous; how it was run: as §1
[5] = fT>MIC in Pseudomonas aeruginosa OC 4351 infected sc dosed SKH1 mouse at 50 mg/kg, sc administered twice at 1 and 3 hrs after infection; format: functional; settings: route subcutaneous
[6] = Tmax in immunocompromized SKH1 mouse plasma at 12.5 mg/kg, sc; format: ADME, organism-based; set-up: dose 12.5 mg/kg, route subcutaneous
How it was run: (§2)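 Female SKH1 hairless mice, immunocompetent or cyclophosphamide-neutropenic, infected s.c. with MRSA OC 8525 or P. aeruginosa OC 4354 on the Cytodex beads (left flank), sterile beads on the right. Single dose 24 h later: s.c. at the nape, or linezolid 50 mg/kg oral. Plasma and skin (DMSO homogenate) sampled over time, HPLC with diode array.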

[7] = tested on: Plasma; assay: fAUC (0-infinity) in immunocompromized SKH1 mouse plasma at 50 mg/kg, sc; format: ADME, organism-based; set-up: dose 50 mg/kg, route subcutaneous; settings: in vivo; how it was run: as §2
[8] = tested on: Pseudomonas aeruginosa; assay: Antimicrobial activity against Pseudomonas aeruginosa OC 4351 infected in immunocompromized SKH1 mouse assessed as lesion volume at 25 mg/kg/day, sc measured after 48 hrs postinfection (reference value: 2234 mm3); format: functional; settings: route subcutaneous
[9] = tested on: Pseudomonas aeruginosa; assay: Antimicrobial activity against Pseudomonas aeruginosa OC 4351 assessed as inhibition of growth by broth microdilution method; format: functional
[10] = tested on: Pseudomonas aeruginosa; assay: Antimicrobial activity against Pseudomonas aeruginosa OC 4354 infected in immunocompromized SKH1 mouse assessed as lesion volume at 25 mg/kg/day, sc measured after 48 hrs postinfection (reference value: 2195 mm3); format: functional; settings: route subcutaneous
[11] = tested on: Pseudomonas aeruginosa; assay: Antimicrobial activity against Pseudomonas aeruginosa OC 4354 infected in immunocompromized SKH1 mouse assessed as log change in bacterial colony forming unit at 1.6 mg/kg/day, sc; format: functional; settings: route subcutaneous; how it was run: as §1
[12] = tested on: Pseudomonas aeruginosa; assay: Antimicrobial activity against Pseudomonas aeruginosa OC 4354 assessed as inhibition of growth by broth microdilution method; format: functional
[13] = fT>MIC in Pseudomonas aeruginosa OC 4354 infected sc dosed SKH1 mouse administered in 24 hrs dosing interval; format: functional
How it was run: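 Plasma levels came from female hairless SKH1 mice given single s.c. doses at the nape 24 h after flank s.c. infection with Cytodex beads. S. aureus work used immunocompetent mice. P. aeruginosa work used mice made neutropenic with cyclophosphamide i.p., 150 mg/kg at day −5 and 100 mg/kg at day −1. Drug assayed by HPLC with diode-array detection. Noncompartmental analysis.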

[14] = tested on: Pseudomonas aeruginosa; assay: Antimicrobial activity against Pseudomonas aeruginosa OC 4354 infected in immunocompromized SKH1 mouse assessed as log change in bacterial colony forming unit at 100 mg/kg/day, sc; format: functional; settings: route subcutaneous; how it was run: as §1
[15] = tested on: Pseudomonas aeruginosa; assay: Antimicrobial activity against Pseudomonas aeruginosa OC 4351 infected in immunocompromized SKH1 mouse assessed as lesion volume at 100 mg/kg/day, sc measured after 48 hrs postinfection (reference value: 2234 mm3); format: functional; settings: route subcutaneous
[16] = Half life in immunocompromized SKH1 mouse plasma at 12.5 mg/kg, sc; format: ADME, organism-based; set-up: dose 12.5 mg/kg, route subcutaneous; how it was run: as §2
[17] = tested on: Pseudomonas aeruginosa; assay: Antimicrobial activity against Pseudomonas aeruginosa OC 4351 infected in immunocompromized SKH1 mouse assessed as lesion volume at 1.6 mg/kg/day, sc measured after 48 hrs postinfection (reference value: 2234 mm3); format: functional; settings: route subcutaneous
[18] = fT>MIC in Pseudomonas aeruginosa OC 4354 infected sc dosed SKH1 mouse at 50 mg/kg, sc administered twice at 1 and 3 hrs after infection; format: functional; settings: route subcutaneous
[19] = tested on: Pseudomonas aeruginosa; assay: Antimicrobial activity against Pseudomonas aeruginosa OC 4354 infected in immunocompromized SKH1 mouse assessed as lesion volume at 1.6 mg/kg/day, sc measured after 48 hrs postinfection (reference value: 2195 mm3); format: functional; settings: route subcutaneous
[20] = tested on: Pseudomonas aeruginosa; assay: Antimicrobial activity against Pseudomonas aeruginosa OC 4351 infected in immunocompromized SKH1 mouse assessed as log change in bacterial colony forming unit at 100 mg/kg/day, sc; format: functional; settings: route subcutaneous; how it was run: as §1
[21] = Tmax in immunocompromized SKH1 mouse plasma at 50 mg/kg, sc; format: ADME, organism-based; set-up: dose 50 mg/kg, route subcutaneous; how it was run: as §2
[22] = fT>MIC in Pseudomonas aeruginosa OC 4351 infected sc dosed SKH1 mouse administered in 24 hrs dosing interval; format: functional
[23] = tested on: Pseudomonas aeruginosa; assay: Antimicrobial activity against Pseudomonas aeruginosa OC 4351 infected in immunocompromized SKH1 mouse assessed as log change in bacterial colony forming unit at 25 mg/kg/day, sc; format: functional; settings: route subcutaneous; how it was run: as §1
[24] = tested on: Plasma; assay: fCmax in immunocompromized SKH1 mouse plasma at 50 mg/kg, sc; format: ADME, organism-based; set-up: dose 50 mg/kg, route subcutaneous; settings: in vivo; how it was run: as §2
[25] = tested on: Pseudomonas aeruginosa; assay: Antimicrobial activity against Pseudomonas aeruginosa OC 4354 infected in immunocompromized SKH1 mouse assessed as lesion volume at 100 mg/kg/day, sc measured after 48 hrs postinfection (reference value: 2195 mm3); format: functional; settings: route subcutaneous
[26] = tested on: Pseudomonas aeruginosa; assay: Antimicrobial activity against Pseudomonas aeruginosa OC 4351 infected in immunocompromized SKH1 mouse assessed as log change in bacterial colony forming unit at 1.6 mg/kg/day, sc; format: functional; settings: route subcutaneous; how it was run: as §1
[27] = tested on: Plasma; assay: fCmax in immunocompromized SKH1 mouse plasma at 12.5 mg/kg, sc; format: ADME, organism-based; set-up: dose 12.5 mg/kg, route subcutaneous; settings: in vivo; how it was run: as §2
[28] = tested on: Pseudomonas aeruginosa; assay: Antimicrobial activity against Pseudomonas aeruginosa OC 4354 infected in immunocompromized SKH1 mouse assessed as log change in bacterial colony forming unit at 6.2 mg/kg/day, sc; format: functional; settings: route subcutaneous; how it was run: as §1
[29] = tested on: Pseudomonas aeruginosa; assay: Antimicrobial activity against Pseudomonas aeruginosa OC 4354 infected in immunocompromized SKH1 mouse assessed as lesion volume at 6.2 mg/kg/day, sc measured after 48 hrs postinfection (reference value: 2195 mm3); format: functional; settings: route subcutaneous
[30] = tested on: Plasma; assay: fAUC (0-infinity) in immunocompromized SKH1 mouse plasma at 12.5 mg/kg, sc; format: ADME, organism-based; set-up: dose 12.5 mg/kg, route subcutaneous; settings: in vivo; how it was run: as §2
[31] = Tmax in immunocompetent SKH1 mouse plasma at 50 mg/kg, sc; format: ADME, organism-based; set-up: dose 50 mg/kg, route subcutaneous; how it was run: as §2
[32] = Protein binding in mouse plasma; format: ADME, cell-free; settings: read-out: PPB (converted)
[33] = tested on: Staphylococcus aureus; assay: Antimicrobial activity against methicillin-susceptible Staphylococcus aureus Smith OC 4172 infected immunocompetent SKH1 mouse assessed as lesion volume at 1.6 mg/kg/day, sc measured after 48 hrs postinfection (reference value: 1181 mm3); settings: route subcutaneous
[34] = tested on: Staphylococcus aureus; assay: Antimicrobial activity against methicillin-resistant Staphylococcus aureus OC 8525 infected immunocompetent SKH1 mouse assessed as lesion volume at 25 mg/kg/day, sc measured after 48 hrs postinfection (reference value: 1535 mm3); settings: route subcutaneous
[35] = Half life in immunocompetent SKH1 mouse plasma at 50 mg/kg, sc; format: ADME, organism-based; set-up: dose 50 mg/kg, route subcutaneous
[36] = tested on: Staphylococcus aureus; assay: Antimicrobial activity against methicillin-resistant Staphylococcus aureus OC 8525 infected immunocompetent SKH1 mouse assessed as lesion volume at 6.2 mg/kg/day, sc measured after 48 hrs postinfection (reference value: 1535 mm3); settings: route subcutaneous
[37] = tested on: Staphylococcus aureus; assay: Antimicrobial activity against methicillin-resistant Staphylococcus aureus OC 8525 infected immunocompetent SKH1 mouse assessed as lesion volume at 100 mg/kg/day, sc measured after 48 hrs postinfection (reference value: 1535 mm3); settings: route subcutaneous
[38] = tested on: Plasma; assay: fAUC (0-infinity) in immunocompetent SKH1 mouse plasma at 50 mg/kg, sc; format: ADME, organism-based; set-up: dose 50 mg/kg, route subcutaneous; settings: in vivo; how it was run: as §2
[39] = Ratio of fAUC to MIC in Staphylococcus aureus OC 4172 infected sc dosed SKH1 mouse; format: functional
How it was run: (§3)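 Free-drug plasma AUC, converted from μg·min/ml to μg·h/ml, divided by the MIC of the infecting S. aureus strain.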

[40] = Ratio of fAUC to MIC in Staphylococcus aureus OC 8525 infected sc dosed SKH1 mouse; format: functional; how it was run: as §3
[41] = tested on: Plasma; assay: fCmax in immunocompetent SKH1 mouse plasma at 50 mg/kg, sc; format: ADME, organism-based; set-up: dose 50 mg/kg, route subcutaneous; settings: in vivo; how it was run: as §2
[42] = tested on: Staphylococcus aureus; assay: Antimicrobial activity against methicillin-susceptible Staphylococcus aureus Smith OC 4172 infected immunocompetent SKH1 mouse assessed as lesion volume at 100 mg/kg/day, sc measured after 48 hrs postinfection (reference value: 1181 mm3); settings: route subcutaneous
[43] = tested on: Staphylococcus aureus; assay: Antimicrobial activity against methicillin-susceptible Staphylococcus aureus Smith OC 4172 infected immunocompetent SKH1 mouse assessed as lesion volume at 6.2 mg/kg/day, sc measured after 48 hrs postinfection (reference value: 1181 mm3); settings: route subcutaneous
[44] = tested on: Staphylococcus aureus; assay: Antimicrobial activity against methicillin-susceptible Staphylococcus aureus Smith OC 4172 infected immunocompetent SKH1 mouse assessed as lesion volume at 25 mg/kg/day, sc measured after 48 hrs postinfection (reference value: 1181 mm3); settings: route subcutaneous
[45] = tested on: Staphylococcus aureus; assay: Antimicrobial activity against methicillin-resistant Staphylococcus aureus OC 8525 infected immunocompetent SKH1 mouse assessed as lesion volume at 1.6 mg/kg/day, sc measured after 48 hrs postinfection (reference value: 1535 mm3); settings: route subcutaneous

With `C[C@@H](O)[C@H]1C(=O)N2C(C(=O)O)=C(S[C@@H]3CN[C@H](C(=O)N(C)C)C3)[C@H](C)[C@H]12` [MEROPENEM] the deltalog10CFU [1] was -1.1, the Activity [2] was 992 mm3 and the half-life [3] was 8.6 min. For the same compound, the deltalog10CFU [4] was -0.9, the “fT>MIC” value [5] was 2 h and the Tmax [6] was 7.5 min. For the same compound, the fAUC [7] was 1837 µg·min/mL, the Activity [8] was 862 mm3 and the MIC [9] was 0.12 µg/mL. The Activity [10] was 926 mm3, the deltalog10CFU [11] was 0.7 and the MIC [12] was 0.5 µg/mL. For the same compound, the “fT>MIC” value [13] was 8%, the deltalog10CFU [14] was -1.1 and the Activity [15] was 602 mm3. The half-life [16] was 13.6 min, the Activity [17] was 1190 mm3 and the “fT>MIC” value [18] was 1.9 h. It also gave an Activity [19] of 1316 mm3, a deltalog10CFU [20] of -1 and a Tmax [21] of 7.5 min. For the same compound, the “fT>MIC” value [22] was 8.5%, the deltalog10CFU [23] was 0.2 and the fCmax [24] was 72 µg/mL. The Activity [25] was 810 mm3, the deltalog10CFU [26] was 0.2 and the fCmax [27] was 11 µg/mL. For the same compound, the deltalog10CFU [28] was 0.5, the Activity [29] was 1030 mm3 and the fAUC [30] was 268 µg·min/mL.
With `CN[C@H](CC(C)C)C(=O)N[C@H]1C(=O)N[C@@H](CC(N)=O)C(=O)N[C@H]2C(=O)N[C@H]3C(=O)N[C@H](C(=O)N[C@H](C(=O)O)c4cc(O)cc(O)c4-c4cc3ccc4O)[C@H](O)c3ccc(c(Cl)c3)Oc3cc2cc(c3O[C@@H]2O[C@H](CO)[C@@H](O)[C@H](O)[C@H]2O[C@H]2C[C@](C)(N)[C@H](O)[C@H](C)O2)Oc2ccc(cc2Cl)[C@H]1O` [VANCOMYCIN] the Tmax [31] was 10 min, the fraction unbound [32] was 0.75 and the Activity [33] was 1386 mm3. It also gave an Activity [34] of 927 mm3, a half-life [35] of 22 min and an Activity [36] of 1392 mm3. It also gave an Activity [37] of 606 mm3, a fAUC [38] of 2070 µg·min/mL and a fAUC/MIC [39] of 2070. It also gave a fAUC/MIC [40] of 2070, a fCmax [41] of 40 µg/mL and an Activity [42] of 437 mm3. For the same compound, the Activity [43] was 1211 mm3, the Activity [44] was 916 mm3 and the Activity [45] was 1637 mm3.
